# Source: PubChem
# Compounds with a hit are over-represented: about 3.4% of the library has one in this group of screens.
# LANA-H2B inh – blocks KSHV LANA binding to histone H2A/H2B | inhibition, % (no concentration beside the values) | 0.6% of 320,000 active | AID 2629 | Q9QR71 | cell-free LANA-H2A/H2B peptide, fluorescence polarization; in the data active means inhibition mostly above about 10%, no sharp cut-off; inactive means mostly below about 6.7%
# TAAR1 ag – human TAAR1 agonism; 0.99% of 360,000 active; activation, % at 3 µM; CHO RD-HGA16 TAAR1, Fluo-8 calcium fluorescence; vehicle wells 0%, saturating PEA agonist 100%;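 active means activation above the mean activation of all test compounds in the run plus 3 SD, cut at about 38% in these data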
# Target sequence (Q96RJ0 whole entry, looked up): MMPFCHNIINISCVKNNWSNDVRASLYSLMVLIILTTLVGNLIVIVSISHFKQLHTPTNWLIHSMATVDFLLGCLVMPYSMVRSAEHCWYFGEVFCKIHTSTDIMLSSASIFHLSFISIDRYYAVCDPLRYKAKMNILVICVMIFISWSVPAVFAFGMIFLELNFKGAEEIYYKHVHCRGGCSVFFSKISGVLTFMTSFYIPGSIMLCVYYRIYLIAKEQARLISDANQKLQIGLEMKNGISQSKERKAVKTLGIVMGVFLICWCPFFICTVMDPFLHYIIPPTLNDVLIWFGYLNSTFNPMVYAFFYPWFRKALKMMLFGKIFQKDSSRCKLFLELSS
#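 System: CHO-derived RD-HGA16 cells with stable Gα16 and human TAAR1 / Times: 17-24 h plating, Fluo-8 75 min 37 °C, 30 min RT / Technique: calcium-sensitive Fluo-8 signal, excitation 470-495, emission 515-575 nm / Measure: % activation relative to PEA EC100 response / Benchmarks: DMSO and PEA EC100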
# zfTRPN1 agonist – agonists of zebrafish TRPN1 channel; HEK293 zebrafish TRPN1-YFP, Fluo-8 calcium fluorescence; 100% = response to 87 µM carbachol; activation, % at 3 µM; 0.18% of 220,000 active;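 active means activation above its plate's cutoff, the mean activation of test wells on that plate plus 3 SD, cut at about 19% in these data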;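 further: 0% = DMSO alone and 100% = 87 µM carbachol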
#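 Material – zebrafish TRPN1-YFP in HEK293 cells · Doses – 3 µM single point · Schedule – dye 1 h 37 °C plus 30 min RT · Signal – Fluo-8 calcium fluorescence, excitation 470-495 nm, emission 515-575 nm · Read-out – % activation versus carbachol response · Control set – carbachol high, DMSO low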
# GPR7 antagonist – antagonists of human GPR7 (neuropeptides B/W receptor 1) | AID 1861 | 1.1% of 290,000 active | GPR7-expressing cells, fluorescence antagonist assay | P48145 | inhibition, % at 4.4 µM; in the data active means inhibition above about 16%, passing the limit was not always enough;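 further: cells stimulated with the agonist NPW; 0% = agonist with vehicle and 100% = vehicle without agonist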
# Target sequence (P48145 whole entry, looked up): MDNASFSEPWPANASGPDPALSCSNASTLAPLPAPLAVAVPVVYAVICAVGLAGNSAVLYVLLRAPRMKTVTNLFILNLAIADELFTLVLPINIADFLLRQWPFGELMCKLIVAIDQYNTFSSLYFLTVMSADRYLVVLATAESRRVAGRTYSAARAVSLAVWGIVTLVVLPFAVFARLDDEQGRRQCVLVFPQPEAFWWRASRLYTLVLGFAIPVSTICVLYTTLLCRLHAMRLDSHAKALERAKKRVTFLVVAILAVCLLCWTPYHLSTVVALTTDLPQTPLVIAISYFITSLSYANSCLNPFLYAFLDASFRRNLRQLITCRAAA
# TRPML3 agonist – agonists of human TRPML3 channel. HEK293 TRPML3-YFP, Fluo-8 calcium fluorescence; 100% = the carbachol control signal. Q8TDD5. AID 1448. 0.29% of 220,000 active. activation, % at 3 µM;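 active means activation above its plate's cutoff, the mean activation of the plate's test wells plus 3 SD, cut at about 12% in these data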;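 further: 0% = DMSO only wells and 100% = carbachol wells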
#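 Material: TRPML3-YFP stable HEK293 cells | Dosing: One concentration, 3 µM nominal, 0.3% DMSO | Timing: 125 s total fluorescence read per well | Technique: Fluo-8 calcium dye fluorescence, ex 470-495, em 515-575 nm | Measure: Percent activation from peak-to-basal fluorescence ratio, scaled between DMSO and carbachol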
# TAAR1 antag – antagonists of human TAAR1; 1.5% of 360,000 active; inhibition, % at 3 µM; Q96RJ0; CHO RD-HGA16 TAAR1, Fluo-8 calcium fluorescence, antagonist;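 active means inhibition above a per-plate cutoff, the mean inhibition of test compounds on that plate plus 3 SD, cut at about 49% in these data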;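 further: 0% = DMSO plus EC80 beta-PEA response and 100% = DMSO alone without agonist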
#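 Assay system: CHO-derived RD-HGA16 cells stably expressing human TAAR1 plus Gα16. Timing: 140 s kinetic read after compound, 140 s after agonist. Technique: kinetic Fluo-8 calcium fluorescence measurement. Measure: % inhibition of agonist calcium response.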
# GPR7 antag cf – confirmation of human GPR7 antagonists; shares compounds with GPR7 antagonist; GPR7-expressing cells, calcium fluorescence antagonist mode; inhibition, % at 4.4 µM; 52% of 2,400 active; AID 1952; in the data active means inhibition above about 24%;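 further: stimulated with the GPR7 agonist NPW; 0% = agonist plus vehicle and 100% = vehicle alone without agonist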
# MCHR1 antagonist – counter-screen for GPR7 antagonists: antagonists of human MCHR1; shares compounds with GPR7 antagonist; MCHR1-expressing cells, fluorescence antagonist assay; inhibition, % at 4.4 µM; 62% of 2,400 active; in the data active means inhibition above about 22%;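 further: 0% = vehicle with agonist and 100% = vehicle without agonist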
# Numbers without * were called inactive; x = not tested or not shown.
SMILES,LANA-H2B inh,TAAR1 ag,zfTRPN1 agonist,GPR7 antagonist,TRPML3 agonist,TAAR1 antag,GPR7 antag cf,MCHR1 antagonist
O=C(NCCc1ccc([N+](=O)[O-])cc1)c1ccccc1,0,2,0,-3,-1,-23,x,x
COc1ccc(CCNCC(O)Cn2c3ccccc3c3ccccc32)cc1OC (stereo not given),6,18,6,43*,4,5,56*,74*
Cc1cc(NC(=O)COC(=O)c2oc3c(Cl)cccc3c2C)no1,2,-2,1,27*,1,-2,22,37*
Cc1cc(SCc2ccc([N+](=O)[O-])cc2)nc(=O)[nH]1,-1,1,x,26*,x,-3,4,4
NC(=O)c1ccc(-c2ccc(Br)cc2)o1,1,4,-1,4,0,-2,x,x
Cc1ccc(Cl)cc1N1CCN(CC(=O)Nc2ccc(CN3CCCCC3)cc2)CC1,-7,52*,14,24*,9,-3,28*,56*
N/C(=N\OC(=O)Oc1ccccc1)c1ccc(Br)cc1,-1,9,-1,-7,1,-9,x,x
Cc1nccn1-c1ccc(NC(=O)[C@@H](Cc2ccccc2)NC(=O)[C@H]2O[C@@H](n3ccc(=O)[nH]c3=O)[C@H](O)[C@@H]2O)cc1,x,1,x,x,x,-8,x,x
O=C(NNC(=S)NC1CCCCC1)c1sc2ccccc2c1Cl,-4,0,-3,4,0,7,x,x
Clc1ccc(CN=C(Nc2ccccc2)NC2CCCCC2)cc1,4,14,6,40*,2,7,57*,45*
Brc1ccccc1C1Cc2nnccc2CN1 (stereo not given),x,1,x,x,x,5,x,x
CCc1cccc(C)c1NC(=O)Cn1c(NCCO)nc2ccccc21,1,0,-1,9,0,9,x,x
Cc1ccc(NC(=O)CCNC(=O)c2ccc(Br)cc2)cc1S(=O)(=O)N1CCOCC1,x,1,x,x,x,-8,x,x
CCOc1ccc(NC(=O)C2CCN(S(C)(=O)=O)CC2)cc1,8,2,x,-7,x,4,x,x
COC(=O)[C@]1(Cc2ccccc2)N[C@H](CN(C)S(=O)(=O)c2ccc(-c3ccccc3)cc2)[C@@H]2C(=O)N(C)C(=O)[C@@H]21,4,4,x,x,x,12,x,x
Cc1ccccc1Nc1nc(NCc2ccco2)c2ccccc2n1,5,24,1,27*,0,-41,14,63*
Cn1c(N)c(C(=O)COC(=O)/C=C/c2ccc(Cl)cc2Cl)c(=O)n(C)c1=O,-4,2,x,x,x,-33,x,x
CSc1ccccc1C(=O)N(C)C(c1ccccc1)c1ccccc1,1,-3,x,22*,x,11,15,61*
CCCCC[C@H]1CCCCC[C@H](O)C[C@@H](O)[C@H](O)/C=C/C(=O)O1,x,0,x,x,x,-9,x,x
CCOCCCNCC(=O)NC1(C)C2CCC(C2)C1(C)C (stereo not given),6,7,0,4,1,-9,x,x
O=C(NC(NC(=S)Nc1ccccc1)C(Cl)(Cl)Cl)c1cccc(Cl)c1 (stereo not given),0,12,3,34*,2,34,47*,54*
NC(c1csc(Nc2ncccn2)n1)C1CCCCC1 (stereo not given),x,3,x,x,x,-17,x,x
CSCCC(NC(=O)c1ccc(Cl)cc1Cl)C(=O)NCC(c1cccs1)N(C)C (stereo not given),x,1,x,x,x,8,x,x
CCOC(=O)[C@H]1[C@H]2COc3ccc(Br)cc3[C@@H]2N2C(=O)c3ccc(Cl)cc3NC(=O)[C@@]12C,-6,2,x,x,x,14,x,x
CCN(CC)C(=O)C1CC(=O)N(c2ccc(F)c(Cl)c2)C1 (stereo not given),-2,1,2,22*,1,-23,6,-1
SMILES,LANA-H2B inh,TAAR1 ag,zfTRPN1 agonist,GPR7 antagonist,TRPML3 agonist,TAAR1 antag,GPR7 antag cf,MCHR1 antagonist
C=C1CCc2c([nH]c3ccc(OCC(C)C)cc23)C1=O,0,8,x,57*,x,-8,91*,97*
O=C(CN1CCN(S(=O)(=O)c2ccc(Cl)cc2)CC1)Nc1ccc(F)cc1F,4,x,0,24*,1,x,34*,22*
COc1ccc(/C=C2\SC(=S)N(CCC(=O)N3CCCCC3)C2=O)cc1,0,0,x,-8,x,-5,x,x
CCOC(=O)C1=C(C(=O)OCC)C2N(Cc3ccc(C#N)cc3)c3ccccc3[C@@]23C[C@@H](C(=O)OC)N(S(=O)(=O)c2c(C)noc2C)C3=N1 (stereo not given in full),x,0,x,x,x,7,x,x
CCC(C)c1ccc(NC(=O)NCCN2CCCCC2)cc1 (stereo not given),1,4,x,32*,x,-9,1,4
COc1ccc2cc(C(=O)NCc3ccccc3)c(=O)oc2c1,-7,0,x,34*,x,-9,12,1
CCOc1ccc(C2/C(=C(/O)c3ccc(S(=O)(=O)N4CCCCC4)cc3)C(=O)C(=O)N2CCCOC)cc1OC (stereo not given),0,3,x,17,x,-33,x,x
COc1ccc(OC)c(C2Nc3ccccc3NC3=C2C(=O)CC(C)(C)C3)c1 (stereo not given),3,10,x,-15,x,0,x,x
CCC(=O)Nc1ccc(N/C(N)=N/c2nc(C)cc(C)n2)cc1,0,4,0,6,1,-7,x,x
OCc1ccccc1OCc1ccccc1,x,-1,x,x,x,8,x,x
COc1ccc(-c2c(C)oc3cc(O)cc(O)c3c2=O)cc1OC,-3,6,1,27*,1,-19,2,15
O=C(NCc1cccnc1)c1ccc(COc2cccc3ccccc23)o1,0,10,0,32*,0,10,44*,43*
COc1cc(NC(=O)CNc2cccc(S(=O)(=O)N3CCCC3)c2)cc(OC)c1,1,2,x,31*,x,-11,4,19
CC(C)(C)S(=O)N1Cc2cc(C(=O)N3CCOCC3)nc(-c3cccc(Br)c3)c2[C@@H]1CCO (stereo not given in full),x,1,x,x,x,-10,x,x
CC(C(=O)N1CCN(Cc2ccc3c(c2)OCO3)CC1)c1ccc([N+](=O)[O-])cc1 (stereo not given),0,12,4,27*,2,0,27*,27*
COc1ccc(NC(=O)CC2C(=O)N(C)C(=S)N2CCc2ccccc2)cc1 (stereo not given),-2,22,2,3,1,25,x,x
COc1ccc(S(=O)(=O)NCC2CCCO2)cc1NC(=O)c1ccccc1F (stereo not given),-5,-3,x,-4,x,-14,x,x
COc1ccc(C)cc1NC(=O)NNC(=O)C(C)Oc1ccc([N+](=O)[O-])cc1 (stereo not given),-6,9,x,-3,x,-21,x,x
